The target in assay [1] is T1, Vitamin D3 receptor (Homo sapiens) (UniProt P11473).
T1 sequence (whole entry): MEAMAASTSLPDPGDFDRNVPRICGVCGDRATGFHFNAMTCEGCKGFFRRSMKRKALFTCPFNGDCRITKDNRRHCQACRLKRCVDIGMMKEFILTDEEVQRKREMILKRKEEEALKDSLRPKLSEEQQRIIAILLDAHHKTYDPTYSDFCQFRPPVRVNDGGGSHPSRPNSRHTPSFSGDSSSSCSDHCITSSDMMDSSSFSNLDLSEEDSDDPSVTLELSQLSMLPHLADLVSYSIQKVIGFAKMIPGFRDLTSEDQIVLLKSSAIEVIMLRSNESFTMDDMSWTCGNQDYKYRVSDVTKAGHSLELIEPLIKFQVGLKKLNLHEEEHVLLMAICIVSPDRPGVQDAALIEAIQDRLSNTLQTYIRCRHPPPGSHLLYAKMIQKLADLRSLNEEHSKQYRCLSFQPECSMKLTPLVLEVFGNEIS
Nature of the assay: Antagonist activity at human vitamin D receptor expressed in African green monkey COS7 cells assessed as inhibition of 1,25D3-induced transactivation after 16 hrs by dual luciferase reporter gene assay. It is filed as cell-based. In a few lines:
(§1)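 Cells were co-transfected with full-length human VDR expression plasmid (pCMX-hVDR), a luciferase reporter carrying three copies of mouse osteopontin VDRE (SPPx3-TK-Luc), and a sea pansy luciferase internal control (pRL-CMV), then read by dual luciferase assay. Activity is scaled so that 10−8 M 1,25D3 equals 1 in Cos7 and 10−9 M 1,25D3 equals 1 in HEK293. Inhibition was tested in the presence of 1,25D3.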
(Reporter assays use an easily measured gene product as a stand-in for the process of interest.)

Assay [2] addresses T2, Vitamin D3 receptor (Homo sapiens, UniProt P11473).
T2 sequence (P11473 whole entry): T1 sequence (whole entry)
Nature of the assay: Displacement of [3H]-1,25-(OH)2D3 from N-terminal GST-tagged human recombinant vitamin D receptor ligand binding domain expressed in Escherichia coli BL21 (DE3) pLys S after 16 hrs. A general note: In a radioligand displacement assay an active substance lowers the binding of a labelled ligand.

In assay [3] the target is T1, Vitamin D3 receptor (Homo sapiens). Put plainly: Partial agonist activity at human vitamin D receptor expressed in HEK293 cells after 16 hrs by dual luciferase reporter gene assay. Type of assay: cell-based. Put shortly:
as §1

The target is the same in assay [4]. Nature of the assay: Ratio of 1,25-(OH)2D3 IC50 to test compound IC50 for displacement of [3H]-1,25-(OH)2D3 from N-terminal GST-tagged human recombinant vitamin D receptor ligand binding domain expressed in Escherichia coli BL21 (DE3) pLys S after 16 hrs.
Assay [5] has the same target. Put plainly: Agonist activity at human vitamin D receptor expressed in African green monkey COS7 cells after 16 hrs by dual luciferase reporter gene assay. It is filed as cell-based. Put shortly: as §1
Assay [6] has the same target. Nature of the assay: Antagonist activity at VP16-fused human vitamin D receptor in HEK293 cells assessed as inhibition of ligand-induced GAL4-fused SRC1 coactivator recruitment by dual luciferase assay. It is filed as cell-based.
Assay [7] shares this target. Put plainly: Antagonist activity at VP16-fused human vitamin D receptor in HEK293 cells assessed as inhibition of ligand-induced GAL4-fused RXRalpha recruitment by dual luciferase assay. It is filed as cell-based.
Assay [8] deals with T2, Vitamin D3 receptor.

Molecules are shown by their SMILES. Active and inactive are the calls of the source. The calls are words filed in the database; no cut-off is given here.

A word on the IC50: it is the concentration that inhibits the measured activity by half. As for `C=C1[C@H](O)CC(=C/C=C2\CCC[C@]3(C)[C@@H]([C@H](C)CCCC(O)c4ccc(O)cc4)CC[C@@H]23)C[C@H]1O` (stereo partly specified), the “antagonist activity (qualitative)” value in assay [1] is “Active”. Besides, on Vitamin D3 receptor [2], the 50% inhibitory concentration (IC50) is 36 nM. Also, the outcome in assay [3] was Active. Besides, the relative affinity (IC50 ref/IC50 test) in assay [4] worked out at 0.0044.

As for `C=C1[C@H](O)CC(=C/C=C2\CCC[C@]3(C)[C@@H]([C@H](C)[C@@H](CCCC)CCC(O)c4ccc(O)cc4)CC[C@@H]23)C[C@H]1O` (stereo partly specified), the “antagonist activity (qualitative)” value in assay [1] was “Dose-dependent effect”. For the same compound, the 50% inhibitory concentration (IC50) at Vitamin D3 receptor [2] was 17 nM. The outcome in assay [5] was inactive. Further, the result in assay [3] was Active. For the same compound, the relative affinity (IC50 ref/IC50 test) in assay [4] is 0.0094.

`C=C1[C@H](O)CC(=C/C=C2\CCC[C@]3(C)[C@@H]([C@H](C)CCCC(OC)c4ccc(O)cc4)CC[C@@H]23)C[C@H]1O` (stereo partly specified): on Vitamin D3 receptor [2], the concentration for half-maximal inhibition (IC50) was 102 nM. In addition, the relative affinity (IC50 ref/IC50 test) in assay [4] came out at 0.0049.

As to `C=C1[C@H](O)CC(=C/C=C2\CCC[C@]3(C)[C@@H]([C@H](C)[C@@H](CCCC)CCC(O)(c4ccc(O)cc4)c4ccc(O)cc4)CC[C@@H]23)C[C@H]1O`, in assay [6], the inhibition result is “Active”. Also, the concentration for half-maximal inhibition (IC50) on Vitamin D3 receptor [2] came out at 130 nM; on Vitamin D3 receptor [8], 400 nM. In addition, the outcome in assay [5] was inactive. Also, the inhibition result in assay [7] was “inactive”. Moreover, in assay [4], the relative affinity (IC50 ref/IC50 test) is 0.0042.

Consider `C=C1[C@H](O)CC(=C/C=C2\CCC[C@]3(C)[C@@H]([C@H](C)[C@@H](CCCC)CCC(OC)c4ccc(O)cc4)CC[C@@H]23)C[C@H]1O` (stereo partly specified), for which the “antagonist activity (qualitative)” value in assay [1] is “Active”. Further, at Vitamin D3 receptor [2], the half-maximal inhibitory concentration (IC50) is 23 nM. The result in assay [3] was Active. Besides, in assay [4], the relative affinity (IC50 ref/IC50 test) turned out to be 0.031.

Take `C=C1[C@H](O)CC(=C/C=C2\CCC[C@]3(C)[C@@H]([C@H](C)CCCC(O)(c4ccc(O)cc4)c4ccc(O)cc4)CC[C@@H]23)C[C@H]1O`: the inhibition entry in assay [6] and in assay [7] was “Active” each time. Also, the IC50 was 520 nM on Vitamin D3 receptor [2] and 800 nM against Vitamin D3 receptor [8]. For the same compound, in assay [5], the outcome was inactive. For the same compound, the relative affinity (IC50 ref/IC50 test) in assay [4] amounted to 0.00096.

As for `C=C1[C@H](O)CC(=C/C=C2\CCC[C@]3(C)[C@@H]([C@H](C)CCCC(=O)c4ccc(O)cc4)CC[C@@H]23)C[C@H]1O`, the “antagonist activity (qualitative)” value in assay [1] is “Active”. Further, the IC50 on Vitamin D3 receptor [2] amounted to 84 nM. Further, in assay [3], the outcome was Active. The relative affinity (IC50 ref/IC50 test) in assay [4] was found to be 0.006.

Turning to `C=C1[C@H](O)CC(=C/C=C2\CCC[C@]3(C)[C@@H]([C@H](C)[C@@H](CCCC)CCC(=O)c4ccc(O)cc4)CC[C@@H]23)C[C@H]1O`, the inhibition entry in assay [6] was “Active”. The 50% inhibitory concentration (IC50) on Vitamin D3 receptor [2] stood at 20 nM. Besides, the outcome in assay [5] was inactive. Further, the inhibition result in assay [7] is “inactive”. In assay [4], the relative affinity (IC50 ref/IC50 test) is 0.028.

The values above are taken from ChEMBL document CHEMBL4017538, “Vitamin D Analogues with a p-Hydroxyphenyl Group at the C25 Position: Crystal Structure of Vitamin D Receptor Ligand-Binding Domain Complexed with the Ligand Explains the Mechanism Underlying Full Antagonistic Action” (J Med Chem, 2017).
